Measurements reported in ChEMBL document CHEMBL4196114 (ACS Med Chem Lett, 2018).
pIC50: −log10 of the molar value.

Key:
Leishmania infantum [1] = assay: Antileishmanial activity against Leishmania infantum MHOM/TN/1980/IPT-1 amastigotes infected in Balb/c mouse assessed as reduction in liver parasite load at 100 mg/kg, po administered for 4 days measured post last dose relative to control; type: functional; set-up: scale not given: the % may be the effect or the level left
Summary of the method: (§1)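 Balb/c mice (18-20 g) inoculated via tail vein with 2×10⁶ semi-purified L. infantum IPT-1 amastigotes. Dosing p.o. (0.1% Tween/0.5% HEC in water, or water) or s.c. (sunflower oil, or water) for 4 or 5 consecutive days from day 9 post-infection.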

Leishmania infantum [2] = assay: Antileishmanial activity against amastigote stage of Leishmania infantum infected in PMA-differentiated human THP1 cells assessed as inhibition of parasite growth at 0.5 uM after 72 hrs by Giemsa staining based light microscopy relative to control; type: functional; details: THP-1, 72 h
Summary of the method: (§2)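 THP-1 cells at 5×10⁵ cells/mL differentiated with 0.1 μM PMA for 48 h, then infected with metacyclic L. infantum promastigotes (1:10 macrophage:parasite) for 24 h. Washed monolayers exposed to compound for 72 h, methanol-fixed and Giemsa-stained. Percent infected macrophages versus untreated scored by light microscopy, and IC50 derived. Single-concentration values are means of two or three experiments, IC50 of two.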

Leishmania infantum [3] = assay: Antileishmanial activity against amastigote stage of Leishmania infantum infected in PMA-differentiated human THP1 cells assessed as inhibition of parasite growth after 72 hrs by Giemsa staining based light microscopy; type: functional, organism-based; details: THP-1, 72 h; summary of the method: as §2
[4] = Selectivity index, ratio of IC50 for PMA-differentiated human THP1 cells to IC50 for amastigote stage of Leishmania infantum infected in PMA-differentiated human THP1 cells; type: toxicity; details: read-out: Ratio IC50
Leishmania infantum [5] = assay: Antileishmanial activity against Leishmania infantum MHOM/TN/1980/IPT-1 amastigotes infected in Balb/c mouse assessed as reduction in liver parasite load at 60 mg/kg, po administered for 4 days measured post last dose relative to control; type: functional; set-up: scale not given: the % may be the effect or the level left
Summary of the method: as §1, with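 “post-infection. On day 13 or 14, liver weight × amastigotes per liver cell gives relative load, expressed versus the untreated control group mean.” for “post-infection.”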

[6] = Selectivity index, ratio of IC50 for PMA-differentiated human THP1 cells to IC50 for Leishmania tropica MHOM/IT/2012/ISS3130 promastigotes; type: toxicity; details: read-out: Ratio IC50
Mus musculus [7] = assay: Toxicity in C57Bl/6 mouse assessed as effect on normal behavior at 300 mg/kg, po administered as single dose measured twice daily up to 30 days; type: organism-based; details: in vivo, 720 h
Summary of the method: (§3)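 Healthy female C57Bl/6 mice, groups of four or five, received one oral dose. Compound was first dissolved in DMSO, then suspended in 0.5% hydroxyethylcellulose-0.1% Tween 80. Behaviour and appearance were checked twice daily for 30 days. A dose counted as tolerated if all mice survived 30 days with normal appearance and behaviour.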

[8] = Selectivity index, ratio of IC50 for PMA-differentiated human THP1 cells to IC50 for Leishmania infantum MHOM/TN/80/IPT1 promastigotes; type: toxicity; details: read-out: Ratio IC50
Leishmania infantum [9] = assay: Antileishmanial activity against Leishmania infantum MHOM/TN/1980/IPT-1 amastigotes infected in sc dosed Balb/c mouse assessed as reduction in liver parasite load administered for 4 to 5 days measured post last dose; type: functional, organism-based; summary of the method: as §1
Leishmania infantum [10] = assay: Antileishmanial activity against Leishmania infantum MHOM/TN/80/IPT1 promastigotes after 72 hrs by MTT assay; type: functional, organism-based; details: MHOM/TN/80/IPT1, 72 h
Summary of the method: (§4)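 Promastigotes grown in Schneider's medium with 10% FCS at 22 °C. Assay in RPMI with 10% FCS, 20 mM Hepes and 2 mM glutamine, 5×10⁶ parasites/mL, seven serial dilutions from DMSO stocks, 72 h at 22 °C. MTT added for 3 h, pellet lysed in SDS/DMF, A550 read against 650 nm reference. IC50 given as mean of separate duplicate experiments; amphotericin B as reference.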

Leishmania tropica = assay: Antileishmanial activity against Leishmania tropica MHOM/IT/2012/ISS3130 promastigotes after 72 hrs by MTT assay; type: functional, organism-based; details: MHOM/IT/2012/ISS3130, 72 h; summary of the method: as §4
Leishmania infantum [11] = assay: Antileishmanial activity against Leishmania infantum MHOM/TN/1980/IPT-1 amastigotes infected in Balb/c mouse assessed as reduction in liver parasite load at 5 mg/kg, sc administered for 5 days measured post last dose relative to control; type: functional; set-up: scale not given: the % may be the effect or the level left
Summary of the method: as §1, with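 “post-infection. On day 13 or 14, liver weight × amastigotes per liver cell gives relative load, expressed versus the untreated control group mean.” for “post-infection.”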

Leishmania infantum [12] = assay: Antileishmanial activity against Leishmania infantum MHOM/TN/1980/IPT-1 amastigotes infected in Balb/c mouse assessed as reduction in liver parasite load at 10 mg/kg, sc administered for 4 days measured post last dose relative to control; type: functional; set-up: scale not given: the % may be the effect or the level left
Summary of the method: as §1, with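 “post-infection. On day 13 or 14, liver weight × amastigotes per liver cell gives relative load, expressed versus the untreated control group mean.” for “post-infection.”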

Mus musculus [13] = assay: Toxicity in Balb/c mouse infected with Leishmania infantum MHOM/TN/1980/IPT-1 amastigotes assessed as death at 100 mg/kg, administered for 4 days measured on day 10 to 12; type: organism-based; details: in vivo, 96 h
BMDM [14] = assay: Induction of nitric oxide production in IFNgamma-primed mouse BMDM measured after 24 hrs by Griess assay; type: functional, cell-based
Leishmania infantum [15] = assay: Antileishmanial activity against Leishmania infantum MHOM/TN/1980/IPT-1 amastigotes infected in po dosed Balb/c mouse assessed as reduction in liver parasite load administered for 4 to 5 days measured post last dose; type: functional, organism-based; summary of the method: as §1
Mus musculus [16] = assay: Toxicity in C57Bl/6 mouse assessed as survival at 300 mg/kg, po administered as single dose measured twice daily up to 30 days; type: organism-based; details: in vivo, 720 h; summary of the method: as §3
THP-1 = assay: Cytotoxicity against PMA-differentiated human THP1 cells after 72 hrs by MTT assay; type: cell-based; details: THP-1, 72 h
Summary of the method: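 THP-1 cells at 5×10⁵ cells/mL, differentiated with 0.1 μM PMA for 48 h, then exposed to serial dilutions for 72 h. Viability read by MTT; IC50 for growth inhibition. Duplicate experiments, mean reported.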

Mus musculus [17] = assay: Toxicity in C57Bl/6 mouse assessed as effect on normal appearance at 300 mg/kg, po administered as single dose measured twice daily up to 30 days; type: organism-based; details: in vivo, 720 h; summary of the method: as §3
BMDM [18] = assay: Induction of reactive oxygen species production in IFNgamma-primed mouse BMDM measured after 24 hrs by H2DCFDA probe based assay; type: functional, cell-based

**Q.** For Cl.Cl.Cl.Cl.Clc1ccc2c(NCCCN3CCN(CCCNCCC45CC6CC(CC(C6)C4)C5)CC3)ccnc2c1, which Activity (Leishmania infantum [1]) is on record?
**A.** The Activity was 100%.

**Q.** What about the inhibition at 0.5 µM (Leishmania infantum [2]) of the same molecule?
**A.** The inhibition at 0.5 µM was 72.2%.

**Q.** And the pIC50 (Leishmania infantum [3])?
**A.** The pIC50 was 6.51.

**Q.** What about the selectivity ratio [4] of the same molecule?
**A.** The selectivity ratio was 3.22.

**Q.** What about the Activity (Leishmania infantum [5]) of the same molecule?
**A.** The Activity was 96%.

**Q.** What about the selectivity ratio [6] of the same molecule?
**A.** Its selectivity ratio is 2.

**Q.** And the Activity (Mus musculus [7])?
**A.** Its Activity is “Non-Toxic”.

**Q.** What about the selectivity ratio [8] of the same molecule?
**A.** The selectivity ratio was 1.9.

**Q.** And the Activity (Leishmania infantum [9])?
**A.** Its Activity is “Dose-dependent effect”.

**Q.** And the pIC50 (Leishmania infantum [10])?
**A.** Its pIC50 is 6.28.

**Q.** And the pIC50 (Leishmania tropica)?
**A.** The pIC50 was 6.29.

**Q.** What about the Activity (Leishmania infantum [11]) of the same molecule?
**A.** Its Activity is 57%.

**Q.** And the Activity (Leishmania infantum [12])?
**A.** Its Activity is 81%.

**Q.** What about the Activity (Mus musculus [13]) of the same molecule?
**A.** Its Activity is “Toxic”.

**Q.** What about the Activity (BMDM [14]) of the same molecule?
**A.** The Activity was “Dose-dependent effect”.

**Q.** And the Activity (Leishmania infantum [15])?
**A.** Its Activity is “Dose-dependent effect”.

**Q.** And the Activity (Mus musculus [16])?
**A.** Its Activity is “Non-Toxic”.

**Q.** What about the pIC50 (THP-1) of the same molecule?
**A.** The pIC50 was 6.00.

**Q.** And the Activity (Mus musculus [17])?
**A.** Its Activity is “Non-Toxic”.

**Q.** And the Activity (BMDM [18])?
**A.** The Activity was “Dose-dependent effect”.
